In ChEMBL document CHEMBL1955795, “Efficient synthesis and biological evaluation of proximicins A, B and C” (Bioorg Med Chem, 2012):
In brackets after ≈: the same amount, converted by molar mass. Activity calls are given as the source filed them. The rule behind the calls is not given here.

Assays:
Staphylococcus aureus [1] = test: Antimicrobial activity against Staphylococcus aureus […] after 24 hrs by MTT assay; assay type: functional
Method in brief: (§1)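 Broth microdilution MIC in cation-adjusted Mueller-Hinton broth adjusted to 20 mg/L Ca²⁺ and 10 mg/L Mg²⁺. Strains grown on nutrient agar 24 h at 37 °C before testing. Inoculum of 5 × 10⁵ cfu prepared in normal saline against a 0.5 McFarland standard, added to wells and incubated at 37 °C. MTT (5 mg/mL methanolic solution) added for 20 min. Yellow-to-dark-blue colour change indicated growth. MIC = lowest concentration with no growth.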

Staphylococcus aureus [2] = test: Antimicrobial activity against epidemic methicillin-resistant Staphylococcus aureus 16 after 24 hrs by MTT assay; assay type: functional; conditions: Staphylococcus aureus, 16, 24 h; method in brief: as §1
Staphylococcus aureus [3] = test: Antimicrobial activity against Staphylococcus aureus SA 1199B over-expressing NorA MDR efflux pump after 24 hrs by MTT assay; assay type: functional; method in brief: as §1
Staphylococcus aureus [4] = test: Antimicrobial activity against epidemic methicillin-resistant Staphylococcus aureus 15 after 24 hrs by MTT assay; assay type: functional; conditions: Staphylococcus aureus, 15, 24 h; method in brief: as §1
Escherichia coli = test: Antimicrobial activity against Escherichia coli NCTC 10418 after 24 hrs by MTT assay; assay type: functional; conditions: NCTC 10418, 24 h
Method in brief: (§2)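 Broth microdilution MIC in cation-adjusted Mueller-Hinton broth supplemented to 20 mg/L Ca2+ and 10 mg/L Mg2+. Strains grown on nutrient agar 24 h at 37 °C. Inoculum of 5 × 10⁵ cfu set in normal saline against a 0.5 McFarland standard. Plates incubated at 37 °C, then MTT (5 mg/mL methanolic, 20 µL) added for 20 min. MIC taken as the lowest concentration with no yellow-to-blue colour change.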

Enterococcus faecalis = test: Antimicrobial activity against Enterococcus faecalis NCTC 12697 after 24 hrs by MTT assay; assay type: functional; conditions: NCTC 12697, 24 h; method in brief: as §2
MDA-MB-231 = test: Cytotoxicity against human MDA-MB-231 cells after 48 hrs by MTT assay; assay type: functional, cell-based; conditions: MDA-MB-231, 48 h
Method in brief: (§3)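 U-87 MG cells in MEM and MDA-MB-231 cells in DMEM, each with 10% FBS, L-glutamine, non-essential amino acids and sodium pyruvate, kept at 5% CO2. Log-phase cells exposed to increasing drug concentrations for 24 h, then grown in fresh medium for a further 48 h. MTT added for 4 h, formazan dissolved in DMSO, absorbance read. Viability normalised to untreated wells after subtracting Triton-treated wells. IC50 derived.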

Jurkat [5] = test: Induction of apoptosis in human Jurkat 16 cells assessed as DNA fragments release from apoptotic nuclei at 50 ug/ml after 48 hrs by propidium iodide based flow cytometry analysis; assay type: functional, cell-based
Method in brief: (§4)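 Cells grown in RPMI with 10% FCS and penicillin/streptomycin at 37 °C, 5% CO2. Plated in duplicate and treated 48 h with increasing concentrations. DNA released from apoptotic nuclei stained with propidium iodide. Percentage DNA fragmentation quantified by flow cytometry.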

L1236 [6] = test: Induction of apoptosis in human L1236 cells assessed as DNA fragments release from apoptotic nuclei at 50 ug/ml after 48 hrs by propidium iodide based flow cytometry analysis; assay type: functional, cell-based; method in brief: as §4
[7] = Cytotoxicity against human U87MG cells after 48 hrs by MTT assay; assay type: functional, cell-based, U-87MG ATCC; conditions: U-87 MG; method in brief: as §3
L1236 [8] = test: Induction of apoptosis in human L1236 cells assessed as DNA fragments release from apoptotic nuclei at 20 ug/ml after 24 hrs by propidium iodide based flow cytometry analysis; assay type: functional, cell-based
Method in brief: (§5)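 Cells grown in RPMI with 10% FCS and penicillin/streptomycin at 37 °C, 5% CO2. Treated 24 h at 20 µg/mL. Apoptotic DNA fragmentation measured as propidium iodide fluorescence by flow cytometry, reported as percentage of degraded DNA.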

Jurkat [9] = test: Induction of apoptosis in human Jurkat 16 cells assessed as DNA fragments release from apoptotic nuclei at 20 ug/ml after 24 hrs by propidium iodide based flow cytometry analysis; assay type: functional, cell-based; method in brief: as §5
Jurkat [10] = test: Induction of apoptosis in human Jurkat 16 cells assessed as DNA fragments release from apoptotic nuclei after 48 hrs by propidium iodide based flow cytometry analysis; assay type: functional, cell-based; method in brief: as §4

Structure (SMILES)	MIC (Staphylococcus aureus [1]) [µg/mL]	MIC (Staphylococcus aureus [2]) [µg/mL]	MIC (Staphylococcus aureus [3]) [µg/mL]	MIC (Staphylococcus aureus [4]) [µg/mL]	MIC (Escherichia coli) [µg/mL]	MIC (Enterococcus faecalis) [µg/mL]	IC50 (MDA-MB-231) [µg/mL]	Activity (Jurkat [5])	Activity (L1236 [6])	IC50 [7] [µg/mL]	Activity (L1236 [8])	Activity (Jurkat [9])	Activity (Jurkat [10])
Cn1cc(NC(=O)c2cc(NC(=O)CNC(=N)N)cn2C)cc1C(=O)NCCC(=N)N [NETROPSIN]	64 (≈ 149 µM)	128 (≈ 297 µM)	16 (≈ 37.2 µM)	–	–	–	–	–	–	–	–	–	–
CN(C)[C@@H]1C(O)=C(C(N)=O)C(=O)[C@@]2(O)C(O)=C3C(=O)c4c(O)cccc4[C@@](C)(O)[C@H]3C[C@@H]12 [TETRACYCLINE]	0.5 (≈ 1.13 µM)	0.5 (≈ 1.13 µM)	0.25 (≈ 0.563 µM)	0.12 (≈ 0.27 µM)	0.12 (≈ 0.27 µM)	4 (≈ 9 µM)	–	–	–	–	–	–	–
COC(=O)Nc1coc(C(=O)Nc2coc(C(=O)NCCc3c[nH]c4ccccc34)c2)c1 [PROXIMICIN C]	> 256	> 256	> 256	> 128	> 128	> 128	11.4 (≈ 26.1 µM)	Active	inactive	12.7 (≈ 29.1 µM)	–	–	–
COC(=O)Nc1coc(C(=O)Nc2coc(C(=O)NCCc3ccc(O)cc3)c2)c1 [PROXIMICIN B]	8 (≈ 19.4 µM)	8 (≈ 19.4 µM)	4 (≈ 9.68 µM)	8 (≈ 19.4 µM)	> 128	4 (≈ 9.68 µM)	–	–	–	–	Active	Active	Dose-dependent effect
